Calls of active or inactive are those of the source. No cut-off for these calls is given here.
Legend:
Plasmodium falciparum [1] = assay: Antiplasmodial activity against multi-drug resistant Plasmodium falciparum K1 infected in human erythrocytes assessed as parasite growth inhibition after 72 hrs by SYBR Green I dye-based fluorescence assay; type: functional, organism-based
[2] = (§1) Cytotoxicity against human HepG2 cells assessed as cell viability after 72 hrs by MTT assay; type: cell-based; details: HepG2 cells
Summary of the method: (§2)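 Cells were kept in RPMI with 10% FBS. 5×10^3 cells/well were settled 24 h, then exposed to compound from DMSO (final <0.5%): CHO for 24 h, HepG2 for 72 h, in duplicate. Wells were checked for precipitate. MTT was added for 2 h at 37 °C, formazan dissolved in DMSO, and A570 read (630 nm reference). Viability is % of untreated cells; CC50 from non-linear regression, mean of three experiments.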

[3] = Genotoxicity in DNA (unknown origin) incubated for 24 hrs in dark condition by methyl green displacement assay
Summary of the method: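 DNA-methyl green (4 mg in 20 mL 0.05 M Tris-HCl pH 7.5 with 7.5 mmol/L MgSO4) was shaken 24 h at 37 °C. It was then added to compound from DMSO (final <0.5%). A630 was read, and read again after 24 h at room temperature in the dark. DC50 is the concentration displacing 50% of methyl green.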

[4] = Selectivity index, ratio of CC50 for human HepG2 cells to IC50 for multi-drug resistant Plasmodium falciparum K1 infected in human erythrocytes
Plasmodium falciparum [5] = assay: Antiplasmodial activity against multi-drug resistant Plasmodium falciparum K1 infected in human erythrocytes assessed as depolarization of mitochondrial membrane at IC50 after 20 mins by flow cytometric analysis; type: functional, organism-based
HepG2 = assay: as §1; type: cell-based; details: hepg2, 72 h; summary of the method: as §2
Salmonella typhimurium [6] = assay: Mutagenicity in Salmonella typhimurium TA100 at 2.5 mM after 1 hr by Ames test in absence of S9 fraction; type: toxicity, organism-based; details: salmonella enterica subsp. enterica serovar typhimurium, 2500 µM
Summary of the method: (§3)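 Tester strains were grown overnight in nutrient broth. 0.1 mL culture was incubated 1 h at 37 °C with shaking with compound (2.5–25 mM DMSO solutions), with or without 4% S9 mix. Top agar was added and the mix plated on Vogel-Bonner agar. Revertants were counted after 48 h at 37 °C in the dark. A twofold rise over spontaneous revertants counts as mutagenic.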

Salmonella typhimurium [7] = assay: Mutagenicity in Salmonella typhimurium TA97A at 2.5 mM after 1 hr by Ames test in absence of S9 fraction; type: toxicity, organism-based; details: salmonella enterica subsp. enterica serovar typhimurium, 2500 µM; summary of the method: as §3
[8] = Cytotoxicity against CHO cells assessed as cell viability after 24 hrs by MTT assay; type: cell-based, Cricetulus griseus; details: chinese hamster; summary of the method: as §2
Plasmodium yoelii = assay: Antiplasmodial activity against liver stage of Plasmodium yoelii 17X NL sporozoites infected in human HepG2 cells expressing CD81 after 48 hrs by DAPI staining-based immunofluorescence analysis; type: functional, organism-based; details: HepG2, 48 h
Summary of the method: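 HepG2/CD81 cells were grown in D-MEM with 10% FBS. 25×10^3 cells/well went on collagen-coated wells; after 24 h they received compound and 5000 P. yoelii sporozoites together, then were spun 900 × g for 10 min at 4 °C. Treatment was renewed at 3 h and 24 h. At 48 h cells were methanol-fixed, stained with anti-HSP70 immunofluorescence, and parasites counted by microscopy. IC50 is 50% fewer parasites than in 0.5% DMSO controls.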

[9] = Cytotoxicity against human HepG2 cells expressing CD81 assessed as cell viability after 72 hrs by CellTiter-glo assay; type: cell-based
[10] = Inhibition of Plasmodium falciparum DHFR after 48 hrs
Summary of the method: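 Recombinant S. cerevisiae whose own DHFR is replaced by the P. falciparum DHFR domain was used. 1×10^4 cells were grown in YEPD with compound from DMSO (final <0.5%) at 30 °C for 48 h, in duplicate. Growth was read as A660. IC50 (50% growth inhibition) came from non-linear regression.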

[11] = Plasmodium falciparum, K1, 72 h, read-out: IC50

Row | SMILES | IC50 (Plasmodium falciparum [1]; [11]) | CC50 at 72 h [2] | further results
1 | CCC(CC)Nc1nc2cc(-c3ccc(C)cc3)sc2c(=O)[nH]1 | > 5 µM | 101 µM | 
2 | COc1cccc2c1C(=O)c1c(O)c3c(c(O)c1C2=O)C[C@@](O)(C(C)=O)C[C@@H]3O[C@H]1C[C@H](N)[C@H](O)[C@H](C)O1 [DAUNORUBICIN] |  |  | DC50 [3]: 1 µM
3 | CCCCCCC(C)Nc1nc2cc(-c3ccc(C)cc3)sc2c(=O)[nH]1 (centres undefined) | > 5 µM | 19.4 µM | 
4 | CC(C)Nc1nc2cc(-c3ccc(F)cc3)sc2c(=O)[nH]1 | 0.5 µM | > 25 µM | Ratio CC50/IC50 [4]: >66
5 | COc1ccc(-c2cc3nc(NC(C)(C)C)[nH]c(=O)c3s2)cc1 | > 5 µM | 32.3 µM | 
6 | CC(C)(C)Nc1nc2cc(-c3ccccc3)sc2c(=O)[nH]1 | 1 µM | 12.5 µM | Ratio CC50/IC50 [4]: 10
7 | CC(C)Nc1nc2c(-c3ccc(F)cc3)csc2c(=O)[nH]1 | > 5 µM | > 15.6 µM | 
8 | CCCCNc1nc2cc(-c3ccc(C)cc3)sc2c(=O)[nH]1 | > 5 µM | 6 µM | 
9 | Cc1ccc(-c2ccc3nc(NC(C)(C)C)[nH]c(=O)c3c2)cc1.Cl | > 5 µM | 0.49 µM | Ratio CC50/IC50 [4]: <10.2
10 | Cc1ccc(-c2cc3nc(NC(C)c4ccccc4)[nH]c(=O)c3s2)cc1 (centres undefined) | > 5 µM | 9.2 µM | 
11 | CC(C)Nc1nc2cc(-c3ccc(Br)cc3)sc2c(=O)[nH]1 | 1.7 µM | 13.4 µM | Ratio CC50/IC50 [4]: 9
12 | COc1ccc(-c2csc3c(=O)[nH]c(NC(C)C)nc23)cc1 | > 5 µM | 27.8 µM | 
13 | Cc1ccccc1-c1cc2nc(NC(C)(C)C)[nH]c(=O)c2s1 | 1.7 µM | 4 µM | Ratio CC50/IC50 [4]: 2
14 | CC(C)Nc1nc2c(-c3ccc(Cl)cc3)csc2c(=O)[nH]1 | > 5 µM | 7.1 µM | 
15 | CC(C)(C)Nc1nc2cc(-c3ccc(Cl)cc3)sc2c(=O)[nH]1 |  |  | Activity (Plasmodium falciparum [5]): inactive
16 | Cc1ccc(-c2csc3c(=O)[nH]c(NC(C)C)nc23)cc1 | 2.7 µM | 8.8 µM | Ratio CC50/IC50 [4]: 3
17 | CCCCCN(CCCCC)c1nc2cc(-c3ccc(C)cc3)sc2c(=O)[nH]1 |  |  | IC50 (Plasmodium falciparum [1]): ND(Insoluble); CC50 (HepG2): ND(Insoluble)
18 | CC(C)Nc1nc2cc(-c3ccc(Cl)cc3)sc2c(=O)[nH]1 | 0.6 µM | > 15.6 µM | Ratio CC50/IC50 [4]: >26
19 | CCCCCCNc1nc2cc(-c3ccc(C)cc3)sc2c(=O)[nH]1 | > 5 µM | 10.6 µM | 
20 | Cc1ccc(-c2cc3nc(NCC(C)C)[nH]c(=O)c3s2)cc1 | > 5 µM | 21.6 µM | 
21 | CCN(CCCl)CCCNc1c2ccc(Cl)cc2nc2ccc(OC)cc12 |  |  | Activity (Salmonella typhimurium [6]): Toxic; Activity (Salmonella typhimurium [7]): Toxic
22 | CCCN(CCC)c1nc2cc(-c3ccc(C)cc3)sc2c(=O)[nH]1 |  |  | IC50 (Plasmodium falciparum [1]): ND(Insoluble); CC50 (HepG2): ND(Insoluble)
23 | COc1cccc2c1C(=O)c1c(O)c3c(c(O)c1C2=O)C[C@@](O)(C(=O)CO)C[C@@H]3O[C@H]1C[C@H](N)[C@H](O)[C@H](C)O1 [DOXORUBICIN] |  |  | CC50 at 24 h [8]: 0.6 µM
24 | O=C1C(O)=C([C@H]2CC[C@H](c3ccc(Cl)cc3)CC2)C(=O)c2ccccc21 [ATOVAQUONE] |  | > 15.6 µM | IC50 (Plasmodium yoelii): 0.009 µM; CC50 at 72 h [9]: 9.5 µM
25 | CCc1nc(N)nc(N)c1-c1ccc(Cl)cc1 [PYRIMETHAMINE] |  |  | IC50 [10]: 2.8 µM

— ChEMBL document CHEMBL3414541, “Discovery of new thienopyrimidinone derivatives displaying antimalarial properties toward both erythrocytic and hepatic stages of Plasmodium” (Eur J Med Chem, 2015)
